# pIC50: −log10 of the molar value. The source made the active and inactive calls. No cut-off for these calls is given here.
# How the values were obtained:
# [1] = target: T1, Geranylgeranyl transferase type-2 (Homo sapiens) (UniProt P53611+Q92696); test: Inhibition of GGtase-2 in human RPMI8226 cells assessed as decrease in Rab6 level at =< 1 mM after 48 hrs by immunoblot analysis relative to control; assay type: cell-based
# How it was run: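 After 48 h treatment, RPMI-8226 cells were extracted with Triton X-114 to give a detergent (membrane) fraction, which was immunoblotted for Rab6. Rab6 band density was normalized to calnexin and expressed relative to untreated cells. Blots are representative of three independent studies.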
# Homo sapiens = species on record: Homo sapiens; test: Selectivity ratio of IC50 for GGDPS (unknown origin) to IC50 for FDPS (unknown origin)
# [2] = target: T2, Farnesyl pyrophosphate synthase (Homo sapiens) (UniProt P14324); test: Inhibition of FDPS in human RPMI8226 cells assessed as unmodified Rap1a level at =< 1 mM after 48 hrs by immunoblot analysis; assay type: cell-based
# T2 sequence (whole entry): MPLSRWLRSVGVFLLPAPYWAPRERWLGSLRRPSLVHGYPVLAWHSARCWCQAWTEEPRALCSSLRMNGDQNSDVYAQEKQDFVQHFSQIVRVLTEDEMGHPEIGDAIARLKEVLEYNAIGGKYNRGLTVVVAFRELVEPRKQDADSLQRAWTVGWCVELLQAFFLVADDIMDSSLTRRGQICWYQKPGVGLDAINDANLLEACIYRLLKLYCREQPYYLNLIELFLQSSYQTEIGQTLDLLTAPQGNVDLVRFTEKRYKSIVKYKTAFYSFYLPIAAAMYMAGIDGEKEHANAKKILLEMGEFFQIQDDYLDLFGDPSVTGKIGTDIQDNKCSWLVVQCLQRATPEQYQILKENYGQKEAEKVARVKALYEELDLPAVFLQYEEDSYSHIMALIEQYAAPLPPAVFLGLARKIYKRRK
# How it was run: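 RPMI-8226 cells were exposed for 48 h. The lowest effective concentration counts only when two read-outs agree. Unmodified Rap1a must be visible on immunoblot of whole-cell lysate, using an antibody that detects only unmodified protein.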
# [3] = target: Protein farnesyltransferase (Homo sapiens) (UniProt P49354+P49356); test: Inhibition of FTase in human RPMI8226 cells assessed as disruption of H-ras farnesylation after 48 hrs by immunoblot analysis; assay type: cell-based
# [4] = target: T3, geranylgeranyltransferase type-I (Rattus norvegicus) (UniProt P53610+Q04631); test: Activation of recombinant rat GGtase-1 expressed in Escherichia coli assessed as enzyme activity at 1000 uM using dansyl-GCVLL as substrate after 1.5 hrs by spectrofluorimetric analysis relative to control
# [5] = target: geranylgeranyltransferase type-I (Rattus norvegicus, UniProt P53610+Q04631); test: Inhibition of recombinant rat GGtase-1 expressed in Escherichia coli using dansyl-GCVLL as substrate after 1.5 hrs by spectrofluorimetric analysis
# [6] = target: T3, geranylgeranyltransferase type-I (Rattus norvegicus); test: Activation of recombinant rat GGtase-1 expressed in Escherichia coli using dansyl-GCVLL as substrate after 1.5 hrs by spectrofluorimetric analysis
# [7] = target: Protein farnesyltransferase (Rattus norvegicus, UniProt Q02293+Q04631); test: Inhibition of recombinant rat FTase expressed in Escherichia coli using dansyl-GCVLS as substrate after 1.5 hrs by spectrofluorimetric analysis
# [8] = target: T2, Farnesyl pyrophosphate synthase (Homo sapiens); test: Inhibition of FDPS in human RPMI8226 cells assessed as increase in intracellular lambda chain level at =< 1mM after 48 hrs by ELISA; assay type: cell-based
# How it was run: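 RPMI-8226 cells were exposed for 48 h, and intracellular lambda light chain was measured by ELISA as percent of untreated control. The lowest effective concentration also requires unmodified Rap1a to be visible on whole-cell-lysate immunoblot with an unmodified-specific antibody. The ELISA rise must be statistically significant.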
# [9] = target: T4, Geranylgeranyl pyrophosphate synthase (Homo sapiens, UniProt O95749); test: Inhibition of GGDPS (unknown origin) using [14C] IPP and FPP as substrate preincubated for 10 mins followed by substrate addition and measured after 30 min by liquid scintillation counting method
# T4 sequence (O95749 whole entry): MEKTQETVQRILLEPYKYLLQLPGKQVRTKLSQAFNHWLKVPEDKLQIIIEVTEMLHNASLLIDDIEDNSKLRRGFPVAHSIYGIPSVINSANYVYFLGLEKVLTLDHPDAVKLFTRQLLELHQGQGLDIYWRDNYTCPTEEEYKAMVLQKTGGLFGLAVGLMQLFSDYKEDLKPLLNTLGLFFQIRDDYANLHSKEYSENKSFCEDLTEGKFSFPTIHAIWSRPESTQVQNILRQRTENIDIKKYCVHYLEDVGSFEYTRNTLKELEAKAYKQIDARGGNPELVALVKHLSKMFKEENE
# [10] = target: T1, Geranylgeranyl transferase type-2 (Homo sapiens); test: Inhibition of GGtase-2 in human RPMI8226 cells assessed as increase in intracellular lambda chain at =< 1 mM level after 48 hrs by ELISA; assay type: cell-based
# How it was run: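 RPMI-8226 cells were incubated 48 h with the compound or medium alone. Intracellular lambda light chain was quantified by ELISA and expressed as percent of untreated control (mean ± SD, n=3). Significance versus control was judged by t-test, p<0.05.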
# [11] = target: Geranylgeranyl transferase type I (Homo sapiens) (UniProt P49354+P53609); test: Inhibition of GGtase-1 in human RPMI8226 cells assessed as disruption of Rap1a geranylgeranylation after 48 hrs immunoblot analysis; assay type: cell-based
# [12] = target: T5, Geranylgeranyl transferase type-2 (Rattus norvegicus, UniProt Q08602+Q08603); test: Inhibition of recombinant rat RabGGTase expressed in Escherichia coli using Rab7 as substrate and [3H]geranylgeranyl pyrophosphate after 20 mins by liquid scintillation analysis
# T5 sequence (Q08603 whole entry): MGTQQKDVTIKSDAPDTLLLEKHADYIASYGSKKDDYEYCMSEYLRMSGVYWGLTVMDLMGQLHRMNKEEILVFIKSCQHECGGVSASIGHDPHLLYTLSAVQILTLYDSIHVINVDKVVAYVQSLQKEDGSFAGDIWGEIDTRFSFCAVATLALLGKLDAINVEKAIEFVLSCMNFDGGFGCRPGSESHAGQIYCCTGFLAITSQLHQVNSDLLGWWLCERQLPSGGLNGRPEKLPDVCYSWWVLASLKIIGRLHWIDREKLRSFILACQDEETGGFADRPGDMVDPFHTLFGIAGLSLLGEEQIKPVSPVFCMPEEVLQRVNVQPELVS
# T5 sequence (Q08602 whole entry): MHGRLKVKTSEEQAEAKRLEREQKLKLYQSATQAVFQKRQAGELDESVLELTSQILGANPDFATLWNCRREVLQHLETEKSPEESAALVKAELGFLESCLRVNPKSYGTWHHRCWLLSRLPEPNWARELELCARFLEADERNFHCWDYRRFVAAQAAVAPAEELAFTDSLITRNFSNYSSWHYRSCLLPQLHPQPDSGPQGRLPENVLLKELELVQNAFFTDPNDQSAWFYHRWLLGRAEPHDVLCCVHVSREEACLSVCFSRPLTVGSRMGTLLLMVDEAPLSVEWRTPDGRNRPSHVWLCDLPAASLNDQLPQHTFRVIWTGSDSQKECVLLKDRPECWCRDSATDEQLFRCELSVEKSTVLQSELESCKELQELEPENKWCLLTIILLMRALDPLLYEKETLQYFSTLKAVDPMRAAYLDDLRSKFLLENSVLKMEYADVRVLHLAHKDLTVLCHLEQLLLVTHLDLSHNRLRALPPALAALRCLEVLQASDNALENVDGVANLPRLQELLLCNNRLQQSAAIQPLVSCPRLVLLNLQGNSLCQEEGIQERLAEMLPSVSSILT
# [13] = target: T6, Farnesyl pyrophosphate synthase (Homo sapiens, UniProt P14324); test: Inhibition of FDPS (unknown origin) using [14C] IPP and GPP as substrate preincubated for 10 mins followed by substrate addition and measured after 30 min by liquid scintillation counting method
# T6 sequence (P14324 whole entry): T2 sequence (whole entry)
structure (smiles),measurement,setting,value
Cc1cc2ncn(CC(P(=O)(O)O)P(=O)(O)O)c2cc1C,inhibition,[1],inactive
same,Ratio IC50,Homo sapiens,59
same,inhibition,[2],inactive
same,inhibition,[3],inactive
same,Activity,[4],560%
same,pIC50,[5],< 3.00
same,Activity,[6],Dose-dependent effect
same,pIC50,[7],< 3.00
same,inhibition,[8],inactive
same,pIC50,[9],4.39
same,inhibition,[10],inactive
same,inhibition,[11],inactive
same,pIC50,[12],3.27
same,pIC50,[13],6.16

# — ChEMBL document CHEMBL4312018, “Novel benzimidazole phosphonates as potential inhibitors of protein prenylation” (Bioorg Med Chem Lett, 2019)
